ChEMBL document CHEMBL1155808, “Antitumor activity of bis-indole derivatives” (J Med Chem, 2008)
Activity calls are given as the source filed them. The calls are words filed in the database; no cut-off is given here.

Columns and labels:
HEL = assay: Antiproliferative activity against human HEL cells after 48 hrs by MTT assay; type: functional, cell-based
[1] = Cytotoxicity against human melanoma cells; type: functional; details: Melanoma cell; for CC50: read-out: pLC50 (the source's name) (converted)
MDA-MB-231 = assay: Cytotoxicity against human MDA-MB-231 cells; type: functional, cell-based
Hs-578T = assay: Cytotoxicity against human Hs578T cells; type: functional, cell-based
Outline: (§1)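 MTT cytotoxicity assay in breast cancer cell lines; proliferation expressed as percent growth inhibition relative to vehicle-treated control cells; IC50 reported.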

[2] = Cytotoxicity against human mitochondrial gene-knockout human HL60p'0 cells after 48 hrs by MTT assay; type: functional, cell-based
[3] = Cytotoxicity against human central nervous system cancer cells; type: functional; details: Cancer cell lines; for CC50: read-out: pLC50 (the source's name) (converted); for TGI: read-out: pTGI (converted)
Outline: (§2)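 NCI 60-cell-line human tumour screen, with subpanels for leukemia, melanoma, lung, colon, kidney, ovary, breast, prostate and CNS. Compounds were dissolved in DMSO and tested at five ten-fold dilutions, highest 10^-4 M (10^-3 M for some). Endpoints were GI50, TGI and LC50, reported as negative log molar. Some compounds were assayed once, others two or three times.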

[4] = Cytotoxicity against human prostate cancer cells; type: functional; details: Cancer cell lines; for CC50: read-out: pLC50 (the source's name) (converted); for TGI: read-out: pTGI (converted); outline: as §2
[5] = Inhibition of plasma membrane electron transport pathway in human Mo7e cells by WST1 reduction assay; type: cell-based
Outline: (§3)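 Cells at 10^5 per well in 0.1 ml pretreated 30 min with compound in DMSO (<0.1% final), then WST-1/mPMS added (final 500 µM and 20 µM); WST-1 reduction followed in real time at 450 nm; averages ± S.E.M. of four independent experiments.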

[6] = Inhibition of plasma membrane electron transport pathway in human HL60 cells by WST1 reduction assay; type: cell-based; details: HL-60; outline: as §3
[7] = Cytotoxicity against human renal cancer cells; type: functional; details: Cancer cell lines; for CC50: read-out: pLC50 (the source's name) (converted); for TGI: read-out: pTGI (converted); outline: as §2
[8] = Cytotoxicity against human colon cancer cells; type: functional; details: Cancer cell lines; for CC50: read-out: pLC50 (the source's name) (converted); outline: as §2
[9] = Cytotoxicity against human leukemia cells; type: functional; details: Leukemia cell; for CC50: read-out: pLC50 (the source's name) (converted); for TGI: read-out: pTGI (converted); outline: as §2
MCF7 [10] = assay: Inhibition of proteasome in human MCF7 cells assessed as increase in stability of BCA2 protein at 1 umol/L in presence of cyclohexamide after 16 hrs by Western blot
Outline: (§4)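 MCF7 cells, 1×10^6 seeded per well, grown overnight; cycloheximide 100 μmol/L added alone or with MG-132 (10 μmol/L) or compound, total 8 and 16 h; lysates Western blotted with anti-BCA2, anti-C-erbB2 and β-actin antibodies; BCA2 and C-erbB2 levels expressed relative to β-actin by densitometry.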

[11] = Inhibition of plasma membrane electron transport pathway in human B1647 cells by WST1 reduction assay; type: cell-based; outline: as §3
[12] = Cytotoxicity against human ovarian cancer cells; type: functional; details: Cancer cell lines; for CC50: read-out: pLC50 (the source's name) (converted); for TGI: read-out: pTGI (converted)
MCF7 [13] = assay: Effect on beta-actin stability in human MCF7 cells at 10 umol/L in presence of cyclohexamide by Western blot; type: functional, cell-based; outline: as §4
MCF7 [14] = assay: Effect on C-erbB2 protein stability in human MCF7 cells at 10 umol/L in presence of cyclohexamide by Western blot; type: functional, cell-based; outline: as §4
[15] = Cytotoxicity against human breast cancer cells; type: functional; details: Cancer cell lines; for CC50: read-out: pLC50 (the source's name) (converted); for TGI: read-out: pTGI (converted); outline: as §1
HL-60 = assay: Cytotoxicity against human HL60 cells after 48 hrs by MTT assay; type: functional, cell-based; details: HL-60, 48 h
Mus musculus [16] = assay: Toxicity in ip dosed mouse assessed as maximum tolerated dose after 14 days; type: organism-based; details: in vivo, 336 h
Outline: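 Mice received a single i.p. injection of 400 mg/kg. If the animal survived 14 days, MTD was 400 mg/kg. If it died, the dose was lowered to 200 mg/kg and then halved repeatedly until a tolerated dose was found, which was taken as the MTD.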

[17] = Inhibition of plasma membrane electron transport pathway in mitochondrial gene-knockout human HL60p'0 cells by WST1 reduction assay; outline: as §3
MCF7 [18] = assay: Cytotoxicity against human MCF7 cells; type: functional, cell-based
[19] = Cytotoxicity against human Non-small cell lung carcinoma cells; type: functional; details: for CC50: read-out: pLC50 (the source's name) (converted); for TGI: read-out: pTGI (converted); outline: as §2
Mo7e = assay: Antiproliferative activity against human Mo7e cells after 48 hrs by MTT assay; type: functional, cell-based
B1647 = assay: Antiproliferative activity against human B1647 cells after 48 hrs by MTT assay; type: functional, cell-based
[20] = Inhibition of plasma membrane electron transport pathway in human HEL cells by WST1 reduction assay; type: cell-based; outline: as §3
[21] = Antitumor activity against human HL60(TB) cells xenografted in mouse assessed as net log cell kill at 200 mg/kg, ip dosed as Q4Dx3, day 7 schedule relative to control; type: functional, HL-60(TB); details: route intraperitoneal
[22] = Antitumor activity against human HL60(TB) cells xenografted in mouse assessed as effect on tumor growth at 134 mg/kg, ip dosed as Q4Dx3, day 7 schedule measured on day 19 relative to control; type: functional, HL-60(TB); details: route intraperitoneal
[23] = Antitumor activity against human HL60(TB) cells xenografted in mouse assessed as net log cell kill at 90 mg/kg, ip dosed as Q4Dx3, day 7 schedule relative to control; type: functional, HL-60(TB); details: route intraperitoneal
Mus musculus [24] = assay: Toxicity in human HL60(TB) cells xenografted mouse assessed as drug induced death at 90 mg/kg, ip dosed as Q4Dx3, day 7 schedule measured on day 22; type: organism-based; design: dose 90 mg/kg, route intraperitoneal; details: in vivo
Mus musculus [25] = assay: Toxicity in human HL60(TB) cells xenografted mouse assessed as mean net weight loss at 200 mg/kg, ip dosed as Q4Dx3, day 7 schedule measured on day 14; type: organism-based; design: dose 200 mg/kg, route intraperitoneal; details: in vivo
[26] = Antitumor activity against human HL60(TB) cells xenografted in mouse assessed as tumor growth delay at 90 mg/kg, ip dosed as Q4Dx3, day 7 schedule relative to control; type: functional, HL-60(TB); details: route intraperitoneal
[27] = Antitumor activity against human HL60(TB) cells xenografted in mouse assessed as net log cell kill at 134 mg/kg, ip dosed as Q4Dx3, day 7 schedule relative to control; type: functional, HL-60(TB); details: route intraperitoneal
[28] = Antitumor activity against human HL60(TB) cells xenografted in mouse assessed as tumor growth delay at 200 mg/kg, ip dosed as Q4Dx3, day 7 schedule relative to control; type: functional, HL-60(TB); details: route intraperitoneal
Mus musculus [29] = assay: Toxicity in human HL60(TB) cells xenografted mouse assessed as drug induced death at 134 mg/kg, ip dosed as Q4Dx3, day 7 schedule measured on day 14; type: organism-based; design: dose 134 mg/kg, route intraperitoneal; details: in vivo
[30] = Antitumor activity against human HL60(TB) cells xenografted in mouse assessed as effect on tumor growth at 200 mg/kg, ip dosed as Q4Dx3, day 7 schedule measured on day 19 relative to control; type: functional, HL-60(TB); details: route intraperitoneal
[31] = Antitumor activity against human HL60(TB) cells xenografted in mouse assessed as tumor growth delay at 134 mg/kg, ip dosed as Q4Dx3, day 7 schedule relative to control; type: functional, HL-60(TB); details: route intraperitoneal
Mus musculus [32] = assay: Toxicity in human HL60(TB) cells xenografted mouse assessed as mean net weight loss at 134 mg/kg, ip dosed as Q4Dx3, day 7 schedule measured on day 14; type: organism-based; design: dose 134 mg/kg, route intraperitoneal; details: in vivo
Mus musculus [33] = assay: Toxicity in human HL60(TB) cells xenografted mouse assessed as drug induced death at 200 mg/kg, ip dosed as Q4Dx3, day 7 schedule measured on day 14; type: organism-based; design: dose 200 mg/kg, route intraperitoneal; details: in vivo
Mus musculus [34] = assay: Toxicity in human HL60(TB) cells xenografted mouse assessed as mean net weight loss at 90 mg/kg, ip dosed as Q4Dx3, day 7 schedule measured on day 22; type: organism-based; design: dose 90 mg/kg, route intraperitoneal; details: in vivo
[35] = Antitumor activity against human HL60(TB) cells xenografted in mouse assessed as tumor growth delay at 90 mg/kg, ip dosed as Q4Dx3, day 7 schedule day 7 schedule measured on day 19 relative to control; type: functional, HL-60(TB); details: route intraperitoneal

## O=C1Nc2cccc(Cl)c2/C1=C\c1cccc(/C=C2/C(=O)Nc3cccc(Cl)c32)n1
HEL
  Activity: Active
[1]
  GI50: 0.589 µM
  CC50: 15.8 µM
MDA-MB-231
  IC50: 0.3 µM
Hs-578T
  IC50: 0.4 µM
[2]
  IC50: 3 µM
[3]
  GI50: 0.603 µM
  CC50: 23.4 µM
  TGI: 2.82 µM
[4]
  GI50: 0.437 µM
  CC50: 15.8 µM
  TGI: 2.09 µM
[5]
  IC50: 15 µM
[6]
  IC50: > 117 µM
[7]
  GI50: 0.427 µM
  CC50: 7.59 µM
  TGI: 1.51 µM
[8]
  GI50: 0.417 µM
  CC50: 19.1 µM
[9]
  GI50: 0.0912 µM
  CC50: 44.7 µM
  TGI: 1.91 µM
MCF7 [10]
  fold change (FC): 2
[11]
  IC50: 30 µM
[12]
  GI50: 0.501 µM
  CC50: 30.9 µM
  TGI: 2.82 µM
MCF7 [13]
  Activity: inactive
MCF7 [14]
  Activity: inactive
[15]
  GI50: 0.389 µM
  CC50: 39.8 µM
  TGI: 3.31 µM
HL-60
  IC50: 3 µM
Mus musculus [16]
  MTD: 400 mg/kg
[17]
  IC50: > 117 µM
MCF7 [18]
  IC50: 0.23 µM
[19]
  GI50: 0.676 µM
  CC50: 34.7 µM
  TGI: 2.69 µM
Mo7e
  Activity: Active
B1647
  Activity: Active
[20]
  IC50: 24 µM

## COc1ccc2c(c1)/C(=C\c1cccc(/C=C3/C(=O)Nc4ccc(OC)cc43)n1)C(=O)N2
HEL
  Activity: Active
[1]
  GI50: 0.891 µM
  CC50: 13.5 µM
[21]
  LCK: -0.8
[22]
  T/C: 6.4%
[23]
  LCK: -1.1
[3]
  GI50: 1.62 µM
  CC50: 63.1 µM
  TGI: 12.9 µM
[4]
  GI50: 1.66 µM
  CC50: 69.2 µM
  TGI: 9.33 µM
Mus musculus [24]
  Activity: Non-toxic
[5]
  IC50: 30 µM
Mus musculus [25]
  Activity: 10%
[6]
  IC50: > 117 µM
[7]
  GI50: 1.45 µM
  CC50: 24 µM
  TGI: 4.27 µM
[8]
  GI50: 0.794 µM
  CC50: 30.9 µM
[8]; read-out: pTGI (converted)
  TGI: 4.68 µM
[9]
  GI50: 0.617 µM
  CC50: 57.5 µM
  TGI: 3.8 µM
[26]
  Activity: 25%
[27]
  LCK: -1.8
[11]
  IC50: 30 µM
[12]
  GI50: 1.12 µM
  CC50: 46.8 µM
  TGI: 9.33 µM
[28]
  Activity: 48%
Mus musculus [29]
  Activity: Non-toxic
[30]
  T/C: 90%
[31]
  Activity: -17%
[15]
  GI50: 1.48 µM
  CC50: 81.3 µM
  TGI: 14.8 µM
Mus musculus [32]
  Activity: 6.4%
Mus musculus [16]
  MTD: 400 mg/kg
[17]
  IC50: > 117 µM
Mus musculus [33]
  Activity: Non-toxic
[19]
  GI50: 1.7 µM
  CC50: 43.7 µM
  TGI: 10.7 µM
Mo7e
  Activity: Active
Mus musculus [34]
  Activity: 9.1%
B1647
  Activity: Active
[35]
  T/C: 138%
[20]
  IC50: 30 µM
